The campaign covered roughly 2,500 compounds. About 1,200 (48%) were called active. So high a share suggests a set chosen from earlier hits. The list shows a part of the results. A number with no mark means an inactive call.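 How the source made its calls: active means mean activation above the low control average plus 3 SD, as set in the primary screen (cut at about 12% in these data); inactive means the rest.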

The test deals with Troponin I, cardiac muscle (Homo sapiens) + Troponin T, cardiac muscle (Homo sapiens) + Troponin C, slow skeletal and cardiac muscles (Homo sapiens) (UniProt P19429+P45379+P63316). Briefly: cardiac RTF calcium sensitivity activators, confirmation, biochemical, IANBD-TnC fluorescence, triplicate (AID 504383).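 Further: 0% = DMSO at 0.472 mM calcium and 100% = DMSO at 2.9 mM calcium.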 The following applies: IANBD-labeled cardiac RTF, Ca2+ sensitivity fluorescence; at 7.2 µM; hits give high values; scaled from EC20 to saturating calcium; tested at EC20 calcium, 0.472 mM. The method, boiled down:
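Assay system: labelled regulated thin filaments / Timing: 15 min at 25 °C / Detection: fluorescence intensity of labelled filaments / Measure: fluorescence gain scaled between EC20 and EC100 calcium controls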
Consider `CCOCCCNC(=S)NCCCNc1nc2c(C)cc(C)cc2cc1C#N`, for which the activation is 7.25%.

As for `Cc1cc(=O)n2nc(N3CCCC3C(=O)Nc3ccc(C(C)C)cc3)sc2n1` (configuration not stated), the activation was 426% (active).

Regarding `Cc1nc(-n2[nH]c3c(c2=O)CCCC3)[nH]c(=O)c1Cc1ccccc1`, the activation was 28% (active).

With `CN1CC=C2C(C#N)=C(N)C(C#N)(C#N)[C@H](c3cccc(Cl)c3)C2C1` (some centres not stated), the activation was 24.5% (active).

With `COc1cc(/C=C2/C(=O)NN(c3cccc(F)c3)C2=O)ccc1OC(=O)c1ccco1`, the activation was 3.13%.

For `COC(=O)c1ccc(NC(=O)c2snnc2-c2ccccc2)cc1`, the activation is 11.7% (active).

Turning to `Cc1cccn2c(=O)c3cc(C#N)c(=NC(=O)c4cccs4)n(CCCOC(C)C)c3nc12`, the activation is 4.3%.

As for `COc1ccc(C(=O)Cn2cnc3ccccc3c2=O)cc1OC`, the activation is 6.44%.

Consider `N#Cc1c(NC(=O)/C=C/C(=O)O)sc2c1CCN(Cc1ccccc1)C2`, for which the activation is 13.4% (active).

On to `O=C(NN=Cc1c(O)ccc2ccccc12)c1ccncc1`, for which the activation was 9.86%.

`CC(=O)c1cccc(NC(=S)NC2CCCCC2)c1`: the activation is 8.2%.

In the case of `O=C1c2cccc3c(N4CCCCC4)ccc(c23)C(=O)N1CCO`, the activation was 185% (active).

For the compound `CCOC(=O)CN1C(=O)N[C@@H](c2cccc(C(F)(F)F)c2)C(C(=O)OC)=C1C`, the activation is 1.28%.

Consider `Cc1ccc(SCC(=O)c2sc(-c3ccccc3)nc2C)cc1`, for which the activation was 35.4% (active).

Turning to `CC1CN(CCCCOc2ccc3ccccc3c2)CC(C)O1` (configuration not stated), the activation was 7.54%.

On to `CCOc1cc(C2C3=C(CCCC3=O)N(C)C3=C2C(=O)CCC3)cc(Cl)c1O`, for which the activation is 6.5%.

With `Cc1cc(=O)c2c([nH]1)c(C)cc1[nH]c(C)c(C)c12`, the activation was 9.89%.

Take `CCOC(=O)C(C)Sc1nnc(Cc2cc(=O)[nH]c(=O)[nH]2)n1-c1ccc(Cl)cc1` (configuration not stated): the activation is 10.2%.

With `O=c1oc2c3c4c(cc2c(C(F)(F)F)c1CCN1CCOCC1)CCCN4CCC3`, the activation was 4.32%.

As for `COC(=O)CCN(C(=O)c1ccc([N+](=O)[O-])cc1)c1ccccn1`, the activation is 19.7% (active).

In the case of `O=C1c2cccc3c([N+](=O)[O-])ccc(c23)C(=O)N1Cc1cccnc1`, the activation was 3.03%.

In the case of `Cc1ccc(CC2C(=O)N(c3ccc(C)cc3)C(=O)C2C)cc1` (configuration not stated), the activation was 7.76%.

Turning to `COc1ccccc1/C=C/C=C1\Oc2c(ccc(O)c2CN2CCN(CCO)CC2)C1=O`, the activation is 41.9% (active).

With `C=CCN1C(=O)c2ccccc2NC1c1cc(Br)cs1` (configuration not stated), the activation is 53.6% (active).

In the case of `COC(=O)c1c(=O)n(O)c2ccc(OC)cc2[n+]1[O-]`, the activation is 16.1% (active).

Take `CCOC(=O)/C(C#N)=C(C)/C=C1\Sc2ccccc2N1CC`: the activation was 11.9% (active).

`COC(=O)C1=C(C(=O)OC)[C@@H]2Nc3ccccc3[C@@]23C[C@@H](C(=O)OC)N(C(=O)c2cccs2)C3=N1`: the activation was 36.8% (active).

`O=C(NCC1CCCO1)c1cccc2c1C(=O)c1ccc(N3CCC(Cc4ccccc4)CC3)cc1S2(=O)=O` (configuration not stated): the activation was 4.73%.

Regarding `CCC(=O)Nc1ccc(NC(=S)NC(=O)c2oc3ccccc3c2C)cc1`, the activation was 1.23%.

On to `Cc1ccc(S(=O)(=O)N2CCOCC2)cc1C(=O)N1C(=O)c2cccc(N)c2C1=O`, for which the activation is 8.84%.

For the compound `Cc1cc(C(=O)O)ccc1-c1ccc(/C=C2\SC(=O)N(CC(=O)Nc3ccc4c(c3)OCO4)C2=O)o1`, the activation is 11.4%.

With `O=C(NCc1ccccc1)C1=C[C@H](C2CC2)C[C@H](OCc2ccc(CO)cc2)O1`, the activation was -0.14%.

As for `Cn1c(CN2CCCC2)nc2cc(NC(=O)COc3ccc([N+](=O)[O-])cc3)ccc21`, the activation was 8.98%.

In the case of `NC(=O)CC(NC(=O)c1ccc(Br)cc1)c1ccc(N2CCN(c3ccc(F)cc3)CC2)c([N+](=O)[O-])c1` (configuration not stated), the activation is 42.4% (active).

`N#CC1=C(N)Oc2cc(O)c(Cl)cc2C1c1ccccc1F` (configuration not stated): the activation is 162% (active).

For `COC(=O)C1=C(O)/C(=C\c2ccc(CNS(=O)(=O)c3ccc(Cl)cc3)o2)N=C1C`, the activation was 9.05%.

With `COc1ccc(-n2nc3c(N4CCC(C(=O)N5CCC(C)CC5)CC4)nnc(C)c3c2C)cc1`, the activation is 2.83%.

Turning to `CN1CC=C2C(C#N)=C(N)C(C#N)(C#N)[C@H](c3cccs3)[C@H]2C1`, the activation was 13.3% (active).

For the compound `COc1ccccc1-c1nnc(SCC(=O)Nc2ccc3[nH]c(=O)[nH]c3c2)n1N`, the activation is 6.5%.

Turning to `COc1ccc(OC)c(NC(=O)CNC(=O)Cn2c(C)cc3ccccc3c2=O)c1`, the activation is 3680% (active).

Turning to `O=C(C1=NN(c2ccccc2)C2C(=O)N(c3ccc(Cl)cc3)C(=O)C12)c1ccccc1` (configuration not stated), the activation is 2.79%.

Take `O=C(Cc1cccs1)N1CCN(S(=O)(=O)c2cc(Cl)ccc2Cl)CC1`: the activation is 13.5% (active).

As to `C/C(=N/NS(=O)(=O)c1ccccc1)c1ccc(NC(=O)C2CC2)cc1`, the activation was 20.7% (active).

With `Cc1ccc(C(=O)NCC(=O)OCC(=O)c2ccc(Cl)s2)cc1`, the activation is 232% (active).

On to `O=C(CN1C(=O)c2ccccc2C1=O)NCc1ccc(N2CCOCC2)cc1`, for which the activation was 12.4% (active).

For `COc1cc(/C=C2/SC(=S)N(Cc3ccccc3)C2=O)cc(Cl)c1O`, the activation was 5470% (active).

On to `CN1CC=C2C(C#N)=C(N)C(C#N)(C#N)C(Cc3ccccc3)C2C1` (configuration not stated), for which the activation was 12.3% (active).

For `COc1ccc(C2=NN(C(=O)CSc3ncccn3)C(c3ccc(C)cc3)C2)cc1` (configuration not stated), the activation was 505% (active).

In the case of `N#Cc1ccccc1NC(=O)CNc1ccc(Cl)c(C(F)(F)F)c1`, the activation was 8.37%.

In the case of `O=C(c1ccccc1)c1ccccc1C(=O)c1ccccc1`, the activation was 12.7% (active).

With `O=C(COc1ccccc1Cl)N1CCN(c2ccccn2)CC1`, the activation was 10.9%.

On to `CC1(c2cccc(Br)c2)NC(=O)NC1=O` (configuration not stated), for which the activation is 52.2% (active).

Consider `CCc1ccccc1NC(=S)NCc1cccn1C`, for which the activation was 9.11%.

As to `COc1ccc2c(c1)cc(C(=O)N[C@@H](CCSC)C(=O)N1CCC[C@H]1C(=O)O)n2C`, the activation was 20.4% (active).

As to `CC(C)(C)C(=O)c1sc2nc(-c3cccs3)cc(C(F)(F)F)c2c1N`, the activation was 12.4% (active).

On to `Cc1ccc(NC(=O)C(OC(=O)c2ccc(F)cc2)c2ccccc2)cc1Cl` (configuration not stated), for which the activation is 8.32%.

With `CC(=O)c1ccc(NC(=O)C2CCCN(S(=O)(=O)c3c(C)[nH]c(=O)[nH]c3=O)C2)cc1` (configuration not stated), the activation was 58.6% (active).

In the case of `O=C(CSc1nc2ccccc2s1)NNC(=S)Nc1ccccc1`, the activation is 482% (active).

For `Cc1cccc(OCCNc2ccc(C(F)(F)F)cc2[N+](=O)[O-])c1`, the activation is 159% (active).

For `N#C/C(=C\c1ccc(N2CCOCC2)o1)C(=O)N1CCOCC1`, the activation is 6.09%.

Consider `COc1ccc(CC(=O)NCc2csc(-c3cccs3)n2)cc1OC`, for which the activation was 5.67%.

As to `COCCNC(=O)[C@H]1C[C@@H]1[C@H](NP(=O)(c1ccccc1)c1ccccc1)c1ccccc1`, the activation is 3770% (active).

On to `COC(=O)N/N=C/c1cccnc1`, for which the activation is 2.85%.

As to `Cc1cc(N2C(=O)C(O)=C(C(=O)c3cccs3)C2c2ccc(F)cc2)no1` (configuration not stated), the activation was 23.8% (active).

`CC(NC(=O)COc1ccc(N(C)S(=O)(=O)c2ccccc2)cc1)c1ccccc1` (configuration not stated): the activation was 8.81%.

In the case of `CC(=O)c1cc(NC(=O)c2ccc(C)cc2)c(=O)oc1/C=C/N(C)C`, the activation was 54.1% (active).

Regarding `Cc1nnc(NC(=O)CS(=O)(=O)Cc2ccccc2)s1`, the activation is 5.16%.

With `CCC(/C=C1\Oc2ccc(OC)cc2N1C)=C\c1sc2ccccc2[n+]1CCCS(=O)(=O)[O-]`, the activation is 33.2% (active).

With `CN1CCCc2cc3c(C(F)(F)F)cc(=O)oc3nc21`, the activation is 10.7%.

With `O=C1c2ccccc2-c2onc3ccc(Oc4ccccc4)c1c23`, the activation was 7.69%.

On to `COC(=O)c1cc2c(cc1NC(=O)CSCCc1ccccn1)OCO2`, for which the activation was 7.4%.

For `CCOC(=O)c1cc(-c2ccc(F)cc2)n(CCC(=O)NC2CCN(Cc3ccccc3)CC2)c1C`, the activation was 10.5%.

Take `Cc1occc1C(=O)N=Nc1c(O)n(C)c2ccccc12`: the activation is 15.2% (active).

With `C=CCNc1nnc(SCC(=O)N2CCCCC2)c2ccccc12`, the activation is 15.7% (active).

Regarding `O=C(CC1CCCC1)N1CCN(S(=O)(=O)c2ccccc2)CC1`, the activation was 3.96%.

Take `CCN=C(NC#N)SCc1c(F)cccc1Cl`: the activation was 11.4%.

Turning to `O=C(c1ccccc1)c1ccncc1`, the activation was 5.78%.

On to `Cn1c(/C(C#N)=C/c2ccc(-c3ccc(S(N)(=O)=O)cc3)o2)nc2ccccc21`, for which the activation was 9.43%.

Consider `CCOc1ccc(C(=O)NCC(=O)N2CCC3CCCCC3C2)cc1OCC` (configuration not stated), for which the activation was 167% (active).

On to `CC(=O)Nc1ccc(N2C(=O)CSC2c2ccc(F)cc2)cc1` (configuration not stated), for which the activation is 81.7% (active).

In the case of `CCC1(c2ccccc2)NC(=O)N(CC(=O)Nc2ccc(OC)nc2)C1=O` (configuration not stated), the activation was 11%.

Regarding `CCOC(=O)/C(=C\c1c[nH]c2ccccc12)NC(C)=O`, the activation was 31.7% (active).

With `COc1ccc(S(=O)(=O)N2CN(Cc3ccco3)c3nc4ccccc4nc32)cc1`, the activation is 127% (active).

With `O=C(O)C1=C[C@H](c2ccccc2)C[C@H](OCc2ccc(CO)cc2)O1`, the activation was 1.76%.

As to `CSc1nnnn1-c1c(C)cc(C)cc1C`, the activation is 3.29%.

Consider `CCn1c(O)c(/C=N/N=C/c2ccccc2)c2ccc(C3=NNC(=O)CC3)cc21`, for which the activation was 10.2%.

For `Cc1cc(C)nc(SCCCNCc2ccc(Br)cc2)n1`, the activation is 9.74%.

`O=[N+]([O-])c1ccc(NN=Cc2cccc3ccccc23)nc1`: the activation is 31.4% (active).

On to `CCN(CC)CCN1C(=O)c2cccc3cc(N)cc(c23)C1=O`, for which the activation is 128% (active).

Regarding `COc1cc2c(cc1[N+](=O)[O-])-c1ccccc1C2`, the activation was 302% (active).

Regarding `COc1ccc(N=C(N)N=C(N)N)c(OC)c1`, the activation is 7.88%.

For the compound `CCCCNC(=O)COC(=O)c1c2c(nc3ccccc13)/C(=C\c1cccs1)CC2`, the activation is 6.15%.

Consider `Cc1onc(-c2ccccc2Cl)c1C(=O)N(Cc1ccc(N(C)C)cc1)C(C)C`, for which the activation is 12% (active).

Consider `CCN(CC)c1ccc(/C=c2/sc3nnc(-c4ccccc4C)n3c2=O)cc1`, for which the activation was 12% (active).

For `Cc1ccc(NC(=O)CC2SC3=NCCCN3C2=O)c(C)c1` (configuration not stated), the activation is 9.67%.

Regarding `CC1=NN(c2ccc(C)c(C)c2)C(=O)/C1=C/c1ccc2c(c1)n(C)c(=O)n2C`, the activation was 57.9% (active).

Take `Cc1cc(C)c(S(=O)(=O)Nc2ccc3[nH]c(=O)[nH]c3c2)c(C)c1`: the activation was 21.2% (active).
